Experimental findings from ChEMBL document CHEMBL4622889, “Antineurodegenerative Labdane Diterpenoid Glycosides from the Twigs of Pinus koraiensis” (J Nat Prod, 2020) are described below.

Series [1] is described as follows: Cytotoxicity against rat C6 cells assessed as cell viability at 20 uM by MTT assay relative to control. The series is classed as cell-based. Conditions: read-out: Activity. Put shortly: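 C6 cells exposed to 20 μM of each compound; viability read by MTT and expressed as percent. Means ± SD of three independent experiments.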
(Tetrazolium assays rely on reduction of a dye to a coloured formazan, in cell work by metabolically active cells.)

Series [2] in a line: Cytotoxicity against mouse BV2 cells assessed as cell viability at 20 uM by MTT assay relative to control. It counts as cell-based, BV-2. Conditions: read-out: Activity. An outline of the steps:
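BV2 cells treated with 20 μM of each compound; viability determined by MTT and expressed as percent. Means ± SD of three independent experiments.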

A further series has as its system BV-2. In words: Antineuroinflammatory activity against mouse BV2 cells assessed as inhibition of LPS-induced NO production incubated for 24 hrs by Griess assay. The series is classed as functional, cell-based. The settings on record: BV-2, 24 h. Put shortly:
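BV2 microglia activated with LPS; NO production measured across compound concentrations, IC50 taken as the concentration (μM) giving 50% inhibition of NO production. Means ± SD of three independent experiments.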
For orientation: Griess reagent forms a coloured azo dye with nitrite.

A further series deals with C6. In words: Neuroprotective activity in rat C6 cells assessed as NGF secretion at 20 uM incubated for 24 hrs by ELISA relative to control. It counts as functional. An outline of the steps: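 Compounds applied to C6 glioma cells at 20 μM for 24 h; NGF released into the conditioned medium quantified by ELISA and given as percent of untreated control (100%). 6-Shogaol served as positive control. Means ± SD of three independent experiments.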

Structures are written as SMILES.

In general, IC50 refers to the concentration needed to halve the response being measured. Consider `C=C1CC[C@@H]2[C@](C)(CCC[C@]2(O)C(=O)O[C@@H]2O[C@H](CO)[C@@H](O)[C@H](O)[C@H]2O)[C@H]1CCC1=CCOC1=O`, for which the viability at 20 µM in series [1] came out at 76%; in series [2], 80.7%. For the same molecule, the 50% inhibitory concentration (IC50) in the series on BV-2 turned out to be 51.6 µM. The Activity in the series with C6 turned out to be 98.6%.

For the molecule `C=C1CC[C@@H]2[C@](C)(CCC[C@]2(C)C(=O)O[C@@H]2O[C@H](CO)[C@@H](O)[C@H](O)[C@H]2O)[C@H]1CCC1=CCOC1=O`, the viability at 20 µM in series [1] worked out at 101%; in series [2] it was 92.1%. Moreover, the IC50 in the series with BV-2 was 65.8 µM. For the same molecule, the Activity with C6 turned out to be 142.4%.

Turning to `C=C1CC[C@@H]2[C@](C)(CCC[C@]2(C)C(=O)O[C@@H]2O[C@H](CO)[C@@H](O)[C@H](O)[C@H]2O)[C@H]1CC/C(=C/CO)CO`, the viability at 20 µM in series [1] came out at 86.5%; in series [2], 133%. Further, the IC50 in the series on BV-2 worked out at 152 µM. In the series on C6, the Activity is given as 105.4%.

As for `C[C@]12CCC[C@](C)(C(=O)O[C@@H]3O[C@H](CO)[C@@H](O)[C@H](O)[C@H]3O)[C@@H]1CC=C(CO)[C@@H]2CCC1=CCOC1=O`, the viability at 20 µM in series [1] is 102%; in series [2], 87.7%. The concentration for half-maximal inhibition (IC50) in the series with BV-2 was determined as 93.2 µM. In addition, in the series with C6, the Activity is on record as 119.4%.

As for `C=C1C[C@H](O)[C@@H]2[C@](C)(CCC[C@]2(C)C(=O)O[C@@H]2O[C@H](CO)[C@@H](O)[C@H](O)[C@H]2O)[C@H]1CCC1=CCOC1=O`, the viability at 20 µM in series [1] came out at 101%; in series [2], 99.7%. Moreover, in the series on BV-2, the half-inhibitory concentration (IC50) is 35.7 µM. Moreover, the Activity with C6 is 128.7%.

Consider `C=C1CC[C@@H]2[C@](C)(CCC[C@]2(C)C(=O)O[C@@H]2O[C@H](CO)[C@@H](O)[C@H](O)[C@H]2O)[C@H]1CC/C(=C\CO)CO`, for which the values for the viability at 20 µM in series [1] and in series [2] were 104% and 135%, respectively. Moreover, the IC50 in the series on BV-2 amounted to 65.4 µM. For the same molecule, the Activity with C6 turned out to be 162.3%.

`C=C1CC[C@@H]2[C@](C)(CC[C@@H](O)[C@]2(C)C(=O)O[C@@H]2O[C@H](CO)[C@@H](O)[C@H](O)[C@H]2O)[C@H]1CCC1=CCOC1=O`: the viability at 20 µM is 92.8% in series [1] and 77.5% in series [2]. For the same molecule, in the series on BV-2, the IC50 stood at 24.1 µM. Moreover, the Activity with C6 amounted to 106.6%.

As to `C=C1CC[C@@H]2[C@](C)(CC[C@H](O)[C@]2(C)C(=O)O[C@@H]2O[C@H](CO)[C@@H](O)[C@H](O)[C@H]2O)[C@H]1CCC1=CCOC1=O`, the viability at 20 µM is 98.3% in series [1] and 91.3% in series [2]. Also, the half-inhibitory concentration (IC50) with BV-2 was 68.8 µM. In addition, the Activity in the series on C6 was determined as 134.7%.

As to `C[C@]12CCC[C@](C)(C(=O)O[C@@H]3O[C@H](CO)[C@@H](O)[C@H](O)[C@H]3O)[C@@H]1CC[C@](C)(O)[C@@H]2CCC1=CCOC1=O`, the viability at 20 µM in series [1] amounted to 94.2%; in series [2] it was 89.6%. In addition, the concentration for half-maximal inhibition (IC50) in the series with BV-2 turned out to be 49.2 µM. Further, in the series with C6, the Activity was determined as 106.1%.

Consider `C=C1CC[C@@H]2[C@](C)(CCC[C@]2(C)C(=O)O[C@@H]2O[C@H](CO)[C@@H](O)[C@H](O)[C@H]2O)[C@H]1CCC1=CC(=O)OC1`, for which the figures for the viability at 20 µM in series [1] and in series [2] were 105% and 107%, respectively. Further, the IC50 with BV-2 was determined as 54.1 µM. In the series with C6, the Activity is 162.7%.

As for `CNC(=N)NCCC[C@H](N)C(=O)O` [TILARGININE], in series [2], the viability at 20 µM was 99.2%. Besides, the 50% inhibitory concentration (IC50) with BV-2 worked out at 28.8 µM.

Regarding `C[C@]12CCC[C@](C)(C(=O)O[C@@H]3O[C@H](CO)[C@@H](O)[C@H](O)[C@H]3O)[C@@H]1CC[C@@](C)(O)[C@@H]2CCC1=CCOC1=O`, the viability at 20 µM worked out at 111% in series [1] and 70.4% in series [2]. In the series on BV-2, the IC50 stood at 402 µM. Further, in the series with C6, the Activity turned out to be 84.5%.
